PG9 Ab binder: binds the HIV-1 gp120 antibody PG9; TR-FRET gp120-PG9 antibody binding; inhibition, % at 6.7 µM; 360,000 tested, 0.43% active; AID 624416; in the data active = inhibition above about 8.5%
NTR1 ag: agonists of human neurotensin receptor NTR1; P30989; NTR1-U2OS beta-arrestin-GFP spot imaging, agonist mode; activation, % at 20 µM; 330,000 tested, 0.17% active; AID 493036;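 active = activation at or above 40% of the spot to cytoplasm intensity ratio, with at least 20 cells analyzed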;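 also: 0% = DMSO without peptide and 100% = 100 nM NTR1 peptide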
Target sequence (P30989 whole entry, looked up): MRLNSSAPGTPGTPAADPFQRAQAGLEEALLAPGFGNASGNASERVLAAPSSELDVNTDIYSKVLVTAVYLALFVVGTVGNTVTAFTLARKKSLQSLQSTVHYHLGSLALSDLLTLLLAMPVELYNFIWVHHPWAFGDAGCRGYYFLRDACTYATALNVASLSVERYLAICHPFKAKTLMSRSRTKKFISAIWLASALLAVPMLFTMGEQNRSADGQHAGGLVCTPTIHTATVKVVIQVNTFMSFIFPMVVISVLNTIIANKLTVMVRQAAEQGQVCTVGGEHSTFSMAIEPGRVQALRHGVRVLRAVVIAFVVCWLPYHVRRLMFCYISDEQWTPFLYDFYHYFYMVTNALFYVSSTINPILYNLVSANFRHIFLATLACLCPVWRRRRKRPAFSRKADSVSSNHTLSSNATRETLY
MC4R antag cAMP: blocks human MC4R cAMP signaling; inhibition, % at 6.5 µM; AID 540295; P32245; MC4R-expressing cells, MTII-stimulated cAMP, LANCE TR-FRET; 360,000 tested, 0.48% active;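 active = inhibition above its plate's cutoff, the mean of tested wells on that plate plus 3 SD, cut at about 29% in these data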;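 also: 0% = Melanotan II alone and 100% = Melanotan II plus saturating MCL0020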
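Assay system: U2OS-MC4R stable cell line; Also added: Melanotan II; Technique: Eu-cAMP/anti-cAMP TR-FRET, emission 671 nm; Times: 30-min compound, 1-h challenge, 1-h detection, room temperature.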
Rev-erbA mod: modulators of human Rev-erb alpha DNA binding; Rev-erbα–FITC-DNA binding, fluorescence polarization, 90 min; activity, % at 10 µM; 370,000 tested, 0.79% active; AID 1259318;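 active = activity above about 14%, limit read from the data; passing the limit was not always enough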;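 also: 0% = DMSO wells with 35 nM protein and 100% = DMSO wells with 750 nM protein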
MC4R ag barr: human MC4R agonism via beta-arrestin. P32245. 360,000 tested, 0.98% active. U2OS MC4R beta-arrestin complementation, luminescence; percent of melanotan II response, DMSO zero. activation, % at 8.9 µM;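 active = activation above a per-plate cutoff, the mean activation of sample wells on that plate plus 3 SD, cut at about 8% in these data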
NR1D1 mod conf: Rev-erb alpha (human) modulation, hit confirmation; 3,000 tested, 61% active; AID 1259319; Rev-erb alpha FITC-DNA binding, fluorescence polarization, 90 min; activation, % at 25 µM; shares compounds with Rev-erbA mod;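 active = activation at or above a set limit, or at least 3 SD above the negative control mean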;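 also: 0% = 35 nM protein with DMSO and 100% = 750 nM protein high control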
RORg DNA counter: RORgamma DNA-binding activity, dose-response counter-screen; shares compounds with Rev-erbA mod; purified RORgamma protein-FITC-DNA binding, fluorescence polarization; IC50, µM; 910 tested, 8% active; AID 1259320;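 active = Compounds whose fitted half-maximal concentration for disrupting protein-DNA binding is below 10 micromolar; the record names Rev-erb in its text, so the target is in doubt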
Starred values were filed as active, the others as inactive; i = inactive; x = no result given; + = active, no number. The list is not random: actives were taken first. Their share in the collection is about 2.5%.

SMILES	PG9 Ab binder	NTR1 ag	MC4R antag cAMP	Rev-erbA mod	MC4R ag barr	NR1D1 mod conf	others
CCCC1(c2ccccc2)NC(=O)N(CC(=O)Nc2sc(-c3ccccc3)cc2C(=O)OCC)C1=O (stereo not drawn)	-1.3	2.1	20.4	56.3*	0.1	50.3*	RORg DNA counter=>40
COc1ccc(OC)c2[nH]c(=O)c(CCNC(C)=O)cc12	1.7	-2.1	16.3	1.6	2.5	x
Cc1ccc(O)c(N=Nc2nccs2)c1	-14.6	1.8	-5.7	20.2*	-1.2	7.2
O=C(N1CCc2ccccc2C1)n1cc(C(O)(c2ccccc2)c2ccccc2)nn1	x	x	x	-4.0	x	x
CCCCCCSc1ccc(-c2nc3cnccn3c2NCCCC)cc1	2.7	-0.5	2.5	24.6*	0.6	14.2
COC(=O)c1cccc(Cn2ccc3ccc(-c4ccc5ccn(C(=O)c6ccccc6OC)c5c4)cc32)c1	x	x	x	34.1*	x	58.0*	RORg DNA counter=i
CC(C)(C)c1nc(SCC(=O)Nc2ccc(N3CCOCC3)cc2)c2ccccc2n1	3.5	1.1	2.8	53.4*	-1.7	17.0*
CSc1ccc(/C=C/C(=O)OCC(=O)NC2CCCC2)cc1	0.5	x	9.1	-0.7	2.2	x
CCc1nnc(NC(=O)CSc2ncnc3c2oc2ccccc23)s1	-2.7	3.4	5.3	98.0*	-1.2	20.5*
CC/C(C)=N\N=C\c1c(O)n(CC)c2cc(C3=NNC(=O)CC3)ccc12	x	0.6	-1.2	x	-2.6	x
Cn1c(SCC(=O)Nc2ccccc2F)nnc1-c1cc2ccccc2o1	0.1	4.0	1.3	25.5*	-1.9	15.7
O=C(c1ccc([N+](=O)[O-])cc1)N1CCOCC1	-1.2	x	-1.3	-4.4	-0.1	x
CCCC1(c2ccccc2)NC(=O)N(CC(=O)Nc2cc(C)on2)C1=O (stereo not drawn)	0.1	-1.3	19.5	0.5	0.1	x
C=CCN1C(=O)/C(=C2/Sc3ccccc3N2CC)SC1=S	-0.1	7.9	2.7	-3.6	0.4	x
CCN1C(=O)/C(=C2/Sc3ccccc3N2CC)S/C1=N\c1ncn[nH]1	1.2	-1.8	-8.4	19.1*	-0.4	-4.0
COc1cccc(/C=N/NC(=S)NC2CC3CCC2C3)c1OC (stereo not drawn)	-2.0	3.7	3.6	-0.6	-1.0	x
CCn1c2ccccc2c2cc(NC(=O)CSc3nnc(-c4cccc(Cl)c4)o3)ccc21	1.7	2.1	3.8	31.9*	0.3	10.6
O=C1c2cccc3c(N4CCCCC4)ccc(c23)C(=O)N1c1cccc(O)c1	-0.7	-0.9	15.3	60.8*	-1.6	62.1*	RORg DNA counter=>40
CC(=O)c1cc(-c2cc3ccccc3o2)c(=O)n2c1CCC2	x	x	x	17.1	x	x
CCOC(=O)c1sc(NC(=S)NC(=O)C2CCCC2)cc1C	1.9	7.0	24.5	69.7*	1.2	40.3*	RORg DNA counter=>40
Cc1nc(SCC(N)=O)[nH]c(=O)c1C	x	x	x	0.1	x	x
O=C(CNS(=O)(=O)c1ccccc1)NCc1ccco1	-1.0	-0.3	3.1	-5.0	-0.4	x
O=S(=O)(NCCOc1ccccc1F)c1cccc(Br)c1	-1.7	-1.7	-1.6	18.4*	3.0	2.0
COc1ccccc1NC(=O)c1ccc(NC(=O)CNC(=O)c2ccc(OC)c(OC)c2)cc1	-1.2	-1.2	9.7	2.8	-1.8	x
CN(C)C=Nc1nc2c(Br)ccc(Br)c2cc1C(=O)NCC(C)(C)C	x	x	x	23.2*	x	40.0*	RORg DNA counter=>40
SMILES	PG9 Ab binder	NTR1 ag	MC4R antag cAMP	Rev-erbA mod	MC4R ag barr	NR1D1 mod conf	others
O=S(=O)(CC1NCc2cc(F)ccc21)NCc1ccccc1 (stereo not drawn)	x	x	x	4.1	x	x
COc1cccc(-c2cnc3c(NC(C)=O)cc(-c4ccc(OC)c(OC)c4)cn23)c1	-0.1	x	7.1	2.9	7.1	x
O=C(Cn1cc(C(F)(F)F)cc(Cl)c1=O)Nc1cc(Cl)cc(Cl)c1	4.5	0.2	-4.9	58.6*	1.1	26.8*
COc1ccc(CN(CCN2CCOCC2)C(=O)c2ccc(F)cc2Cl)cc1OC	x	x	x	2.9	x	x
CCOc1ccc2c(c1)nc(SCC(=O)c1ccc(Br)s1)n2C	0.6	0.3	-15.1	25.1*	-1.4	14.4
NC(=O)c1ncn([C@@H]2O[C@H](C(=O)N[C@H](Cc3ccccc3)C(=O)O)[C@@H](O)[C@H]2O)n1	-1.6	x	x	6.2	x	x
COc1ccc(OC)c(NC(=O)c2[nH]c(C)c(C(C)=O)c2C)c1	-1.1	3.3	2.5	31.5*	-1.1	22.0*
COc1ccc2oc(=O)c(-c3cn4ccc(C)cc4n3)cc2c1	2.2	0.2	-4.5	75.8*	3.1	14.0
Nc1nc2ccc(Cl)cc2cc1C(=O)NC1CC1	1.3	x	x	2.2	x	x
Cc1ccc(C)c2nc(SCC(=O)Nc3ccc4c(c3)OCO4)c(C#N)cc12	-1.6	-0.1	13.5	-0.6	-1.2	x
COCCn1c(=NC(=O)CCS(=O)(=O)c2ccccc2)sc2cc(C(=O)OC)ccc21	1.8	0.0	6.9	204.5*	-0.3	137.3*	RORg DNA counter=>40
Fc1ccc2nc(Nc3nc4c(F)cc(F)cc4s3)sc2c1	0.7	x	7.1	53.0*	-2.6	41.3*	RORg DNA counter=>40
O=C(Nc1nnc(-c2ccccc2Cl)s1)c1ccccc1F	-0.7	2.5	4.6	26.9*	-1.4	3.4
O=C(Nc1nc2ccsc2c(=O)s1)c1ccc(Cl)cc1	0.4	0.8	5.3	109.7*	-0.4	44.0*	RORg DNA counter=>40
O=C(Nc1cccc(Cl)c1Cl)c1ccc(-c2ccccc2)cc1	1.2	4.3	-0.9	2.9	4.4	x
Cc1ccc(NC(=O)C2CC3CCC2C3)cc1 (stereo not drawn)	x	x	x	-0.3	x	x
CN(C)c1ccc(/C=C(/C#N)C(=O)NCc2ccccc2)o1	-28.4	-4.2	-9.2	32.8*	-1.4	10.6
CCOC(=O)C1=CCN(S(=O)(=O)c2cccc(Cl)c2)C1c1cccc(C)c1 (stereo not drawn)	-1.1	x	x	17.8*	x	3.6
COc1ccccc1-c1ccc2c(c1)C(C)(Cc1cccc(C#N)c1)C(=O)N2 (stereo not drawn)	1.7	x	3.7	45.7*	-0.1	43.4*	RORg DNA counter=>40
O=[N+]([O-])c1ccc(-c2nc(-c3cccs3)c(-c3cccs3)[nH]2)cc1	0.1	-5.9	8.4	24.5*	-0.9	32.8*	RORg DNA counter=>40
CCOC(=O)c1sc2nc(C)[nH]c(=S)c2c1C	4.5	8.1	-3.0	61.5*	-3.0	19.5*

Assay outcomes from PubChem BioAssay.
